Four molecules from ChEMBL document CHEMBL3600304, “Gageopeptins A and B, new inhibitors of zoospore motility of the phytopathogen Phytophthora capsici from a marine-derived bacterium Bacillus sp. 109GGC020” (Bioorg Med Chem Lett, 2015) can be followed below.

One experiment deals with Salmonella typhi. As to the kind of experiment: Antibacterial activity against Salmonella typhi by broth dilution assay. The class given is functional, Salmonella enterica subsp. enterica serovar Typhi. To be noted: Salmonella enterica. An outline of the steps:
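Broth dilution test giving the minimum concentration that inhibits growth, run against Gram-positive and Gram-negative bacteria. Growth conditions were kept specific to each organism during culture.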
Background: In broth dilution the organism is exposed to a series of concentrations in liquid medium.

For the next experiment, the system named is Staphylococcus aureus. In words: Antibacterial activity against Staphylococcus aureus by broth dilution assay. It counts as functional. An outline of the steps: (§1)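 Broth dilution assay for the minimum growth-inhibitory concentration against Gram-positive and Gram-negative bacteria and fungi. Each organism was cultured under its own growth conditions.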

In another experiment the test system is Pseudomonas aeruginosa. As to the kind of experiment: Antibacterial activity against Pseudomonas aeruginosa by broth dilution assay. It counts as functional. An outline of the steps: as §1
A further experiment relates to Bacillus subtilis. In words: Antibacterial activity against Bacillus subtilis by broth dilution assay. It counts as functional. An outline of the steps:
as §1

The test system of experiment [1] is Phytophthora capsici. As to the kind of experiment: Inhibition of Phytophthora capsici zoospore motility at 500 ug/ml after 15 to 60 mins by homogeneous solution method. The class given is functional, organism-based.
For the next experiment, the system named is Colletotrichum acutatum. As to the kind of experiment: Antifungal activity against Colletotrichum acutatum by broth dilution assay. The class given is functional. Put shortly:
as §1

The subject of experiment [2] is Phytophthora capsici. In words: Inhibition of Phytophthora capsici zoospore motility at 5 ug/ml by homogeneous solution method. It counts as functional, organism-based. To be noted: TDE = time-dependent effect.
The subject of experiment [3] is Phytophthora capsici. As to the kind of experiment: Induction of Phytophthora capsici zoospore lytic activity at 500 ug/ml after 5 to 60 mins by homogeneous solution method. The class given is functional, organism-based.
The next experiment has as its system Botrytis cinerea. In words: Antifungal activity against Botrytis cinerea by broth dilution assay. The class given is functional. Put shortly:
as §1

The next experiment deals with Rhizoctonia solani. As to the kind of experiment: Antifungal activity against Rhizoctonia solani by broth dilution assay. The class given is functional. Put shortly: as §1
Experiment [4] deals with Phytophthora capsici. In words: Inhibition of Phytophthora capsici zoospore motility after 15 to 60 mins by homogeneous solution method. The class given is functional, organism-based.
Experiment [5] has as its system Phytophthora capsici. In words: Induction of Phytophthora capsici zoospore lytic activity at 50 ug/ml after 30 mins by homogeneous solution method. The class given is functional, organism-based.
In experiment [6] the test system is Phytophthora capsici. In words: Induction of Phytophthora capsici zoospore lytic activity at 1 ug/ml after 5 to 60 mins by homogeneous solution method. It counts as functional, organism-based.
The test system of experiment [7] is Phytophthora capsici. In words: Induction of Phytophthora capsici zoospore lytic activity at 10 ug/ml after 60 mins by homogeneous solution method. It counts as functional, organism-based.
Experiment [8] deals with Phytophthora capsici. As to the kind of experiment: Inhibition of Phytophthora capsici zoospore motility at 1 ug/ml after 15 to 60 mins by homogeneous solution method. It counts as functional, organism-based.

Values after ≈ are worked out from the molar mass of the structure shown. Active and inactive are the calls of the source. No cut-off for these calls is given here. Where a SMILES comes first, the peptide text is derived from it.

Consider `CC[C@H]1OC(=O)[C@H](C)[C@@H](O[C@H]2C[C@@](C)(OC)[C@@H](O)[C@H](C)O2)[C@H](C)[C@@H](O[C@@H]2O[C@H](C)C[C@H](N(C)C)[C@H]2O)[C@](C)(O)C[C@@H](C)CN(C)[C@H](C)[C@@H](O)[C@]1(C)O` [AZITHROMYCIN], for which the MIC against Salmonella typhi, against Staphylococcus aureus, in the experiment with Pseudomonas aeruginosa and in the experiment on Bacillus subtilis was 2 µg/mL (≈ 2.67 µM) throughout.
Take `CCC(C)CCCCCCCCCC[C@@H]1CC(=O)N[C@@H](CCC(=O)O)C(=O)N[C@@H](C(C)C)C(=O)N[C@@H](CC(C)C)C(=O)N[C@@H](C)C(=O)N[C@@H](CC(=O)O)C(=O)N[C@@H](CC(C)C)C(=O)N[C@@H](CC(C)C)C(=O)O1` (stereo partly drawn) (HELM PEPTIDE1{E.V.L.A.D.L.L}|CHEM1{[CCC(C)CCCCCCCCCC[C@H](CC(=O)[*:1])O[*:2]]}$PEPTIDE1,CHEM1,1:R1-1:R1|PEPTIDE1,CHEM1,7:R2-1:R2$$$V2.0): the MIC with Salmonella typhi is 32 µg/mL (≈ 31.3 µM); with Staphylococcus aureus, 16 µg/mL (≈ 15.7 µM); against Colletotrichum acutatum, 8 µg/mL (≈ 7.83 µM); in the experiment with Botrytis cinerea it was 8 µg/mL (≈ 7.83 µM); in the experiment with Pseudomonas aeruginosa, 16 µg/mL (≈ 15.7 µM); against Bacillus subtilis it was 32 µg/mL (≈ 31.3 µM). In the experiment on Rhizoctonia solani, this molecule returned a minimal inhibitory concentration (MIC) of 8 µg/mL (≈ 7.83 µM). Moreover, the inhibition entry in the experiment on Phytophthora capsici [1] is “Active”. Also, the inhibition result with Phytophthora capsici [2] is “tde”; with Phytophthora capsici [4] it was “Dose-dependent effect”. The result in the experiment on Phytophthora capsici [3] was inactive. The same molecule displayed an IC50 in the experiment with Phytophthora capsici [4] of 400 µg/mL (≈ 391 µM).
For `CCC(C)CC(C)CCCCCCCC[C@@H]1CC(=O)N[C@@H](CCC(=O)O)C(=O)N[C@@H](C(C)C)C(=O)N[C@@H](CC(C)C)C(=O)N[C@@H](C)C(=O)N[C@@H](CC(=O)O)C(=O)N[C@@H](CC(C)C)C(=O)N[C@@H](CC(C)C)C(=O)O1` (stereo partly drawn) (HELM PEPTIDE1{E.V.L.A.D.L.L}|CHEM1{[CCC(C)CC(C)CCCCCCCC[C@H](CC(=O)[*:1])O[*:2]]}$PEPTIDE1,CHEM1,1:R1-1:R1|PEPTIDE1,CHEM1,7:R2-1:R2$$$V2.0), the outcome with Phytophthora capsici [5], with Phytophthora capsici [6] and in the experiment on Phytophthora capsici [7] was Active. The MIC stood at 16 µg/mL (≈ 15.4 µM) with Salmonella typhi; 16 µg/mL (≈ 15.4 µM) against Staphylococcus aureus; 8 µg/mL (≈ 7.72 µM) in the experiment with Colletotrichum acutatum; 4 µg/mL (≈ 3.86 µM) in the experiment on Botrytis cinerea; 16 µg/mL (≈ 15.4 µM) in the experiment on Pseudomonas aeruginosa; 16 µg/mL (≈ 15.4 µM) against Bacillus subtilis. Also, in the experiment with Rhizoctonia solani, the MIC was found to be 4 µg/mL (≈ 3.86 µM). Moreover, the values for the inhibition result in the experiment on Phytophthora capsici [2] and in the experiment on Phytophthora capsici [4] were “tde” and “Dose-dependent effect”, respectively. Moreover, the inhibition entry with Phytophthora capsici [8] was “Active”. The molecule also yielded an IC50 in the experiment with Phytophthora capsici [4] of 1 µg/mL (≈ 0.965 µM).
`C[C@@H]1[C@H](O)[C@@H](C)/C=C/C=C/C=C/C=C/C=C/C=C/C=C/[C@H](O[C@@H]2O[C@H](C)[C@@H](O)[C@H](N)[C@@H]2O)C[C@@H]2O[C@](O)(C[C@@H](O)C[C@@H](O)[C@H](O)CC[C@@H](O)C[C@@H](O)CC(=O)O[C@H]1C)C[C@H](O)[C@H]2C(=O)O` [AMPHOTERICIN B]: the minimum inhibitory concentration (MIC) in the experiment with Colletotrichum acutatum, in the experiment on Botrytis cinerea and in the experiment on Rhizoctonia solani was 1 µg/mL (≈ 1.08 µM) throughout.

The term MIC denotes the least concentration at which growth counts as inhibited. Low values mean inhibition by little substance, high ones a need for much substance. One may read the IC50 as the point on the concentration scale where inhibition reaches its midpoint. Read a high IC50 as a need for much substance.
